Only some compounds are listed: those with a hit (about 1.5% of all), similar ones and a draw of the others.
PKD1 kinase inh – inhibitors of human PKD1 kinase, biochemical, fluorescence polarization. inhibition, % (test concentration not listed). 200,000 compounds, 0.056% hits. PKD1 kinase fluorescence polarization assay. AID 797, 2007; in the data active = inhibition above about 50%
PP5 primary – PP5 phosphatase inhibitors, primary screen, biochemical, fluorescence; Serine/threonine-protein phosphatase 5 (Homo sapiens), P53041; purified PP5c, OMFP substrate fluorescence; inhibition, % at 6.7 µM; 320,000 compounds, 0.18% hits; AID 1987, 2009;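 active = inhibition above the campaign's mean inhibition across all tested compounds plus 3 SD, cut at about 9.5% in these data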;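 note: 0% = DMSO only and 100% = 100 µM cantharidin control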
RBBP9 inhibitor – human RBBP9 inhibitors, primary screen, biochemical, fluorescence polarization, FP-Rh probe, HTS; Serine hydrolase RBBP9 (Homo sapiens), O75884; inhibition, % at 7.94 µM; 220,000 compounds, 0.2% hits; AID 1515, 2009; recombinant RBBP9;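 active = inhibition above the campaign mean of all tested compounds plus 3 SD, cut at about 14% in these data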;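 note: plate controls were DMSO wells with RBBP9 for no effect and wells lacking RBBP9 protein for full effect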
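Measured by: FP readout at 525/598 nm; material: recombinant human RBBP9; also added: Serine-hydrolase probe FP-Rh, 375 nM pre-mixing; medium: Tris buffer pH 8.0, NaCl, Pluronic; replication: one well per compound; doses: one concentration, 7.94 µM nominal, 0.794% DMSO; timing: preincubation 30 min plus labeling 45 min at 25 °C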
Hsp70 act – Hsp70 transcriptional activators, primary screen, cell-based, HeLa, Hsp70 promoter luciferase, luminescence, 10 µM; HeLa Hsp70 promoter luciferase reporter; scaled: vehicle 0, proteasome-inhibitor control 100%; activation, % at 10 µM; 200,000 compounds, 0.04% hits;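 active = activation above the mean across all tested compounds plus 3 SD, cutoff set per campaign, cut at about 5.5% in these data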;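 note: 100% = MG132 at 30 µM as the positive control and 0% = DMSO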
p97 inhibitor – inhibitors of human p97 ATPase, primary screen, biochemical; 220,000 compounds, 0.42% hits; Transitional endoplasmic reticulum ATPase (Homo sapiens), P55072; AID 1481, 2009; inhibition, % at 8 µM; recombinant p97 ATPase, Kinase-Glo ATP luminescence, 3 h; in the data active = inhibition above about 15%;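 note: 0% = DMSO vehicle and 100% = wells lacking enzyme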
Target sequence (P55072 whole entry, looked up): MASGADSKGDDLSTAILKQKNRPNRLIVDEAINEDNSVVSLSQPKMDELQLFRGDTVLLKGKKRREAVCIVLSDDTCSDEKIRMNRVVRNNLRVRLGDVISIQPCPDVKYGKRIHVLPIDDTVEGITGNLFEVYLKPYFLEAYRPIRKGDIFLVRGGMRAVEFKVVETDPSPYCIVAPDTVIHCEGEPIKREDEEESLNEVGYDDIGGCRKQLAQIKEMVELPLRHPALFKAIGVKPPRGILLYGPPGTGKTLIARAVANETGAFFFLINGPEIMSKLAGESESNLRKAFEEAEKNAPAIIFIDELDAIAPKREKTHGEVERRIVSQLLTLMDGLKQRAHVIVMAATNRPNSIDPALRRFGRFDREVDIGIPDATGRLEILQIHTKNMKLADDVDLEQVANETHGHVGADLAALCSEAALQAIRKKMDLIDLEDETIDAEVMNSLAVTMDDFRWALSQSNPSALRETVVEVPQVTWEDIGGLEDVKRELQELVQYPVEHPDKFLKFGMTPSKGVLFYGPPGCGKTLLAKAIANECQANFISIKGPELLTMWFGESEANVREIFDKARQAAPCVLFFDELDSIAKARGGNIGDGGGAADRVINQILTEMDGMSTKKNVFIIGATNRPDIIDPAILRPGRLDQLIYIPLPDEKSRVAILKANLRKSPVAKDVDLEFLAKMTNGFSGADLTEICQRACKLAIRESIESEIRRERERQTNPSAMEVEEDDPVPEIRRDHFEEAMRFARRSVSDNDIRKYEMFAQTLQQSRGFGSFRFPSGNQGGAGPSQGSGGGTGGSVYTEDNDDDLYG
PP1 inh – PP1-alpha phosphatase inhibitors, primary screen, counter-screen for PP5 inhibitor project, biochemical, fluorescence, OMFP substrate, single point; Serine/threonine-protein phosphatase PP1-alpha catalytic subunit (Homo sapiens), P62136; purified PP1alpha; inhibition, % at 6.7 µM; 320,000 compounds, 0.9% hits; AID 2235, 2010;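 active = inhibition above the mean inhibition of all tested compounds plus 3 SD, computed separately for each screening campaign, cut at about 15% in these data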
PP1 confirm – PP1 phosphatase inhibitors, confirmation, biochemical, fluorescence, OMFP substrate, triplicate. shares compounds with PP1 inh. purified PP1alpha. inhibition, % at 6.7 µM. 1,900 compounds, 52% hits. AID 2358, 2010;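 active = mean PP1 inhibition above a set limit taken from the earlier primary screen, cut at about 15% in these data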
PP5 counter – PP5 phosphatase inhibition by PP1 hits, confirmation, counter-screen for PP1 inhibitor project, biochemical, fluorescence, triplicate; shares compounds with PP1 inh; purified PP5c, OMFP fluorescence; inhibition, % at 6.7 µM; 1,900 compounds, 4% hits;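 active = mean PP5 inhibition over triplicate wells above about 9.5% taken from the earlier PP1 screen, limit read from the data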
An asterisk follows results filed as active; / = no result given.

SMILES	PKD1 kinase inh	PP5 primary	RBBP9 inhibitor	Hsp70 act	p97 inhibitor	PP1 inh	PP1 confirm	PP5 counter
CN1CCN(C(c2ccccn2)c2cc(Cl)c3cccnc3c2O)CC1 (stereo unspecified)	0	9	0	0	5	72*	59*	6
O=C(Cc1c(Cl)cccc1Cl)N1CCN(S(=O)(=O)c2cccs2)CC1	/	1	/	/	/	-2	/	/
NC(=O)c1ccsc1NC(=O)CS(=O)(=O)c1ccc(Cl)cc1	/	0	/	/	/	0	/	/
O=C(Cc1ccc(Cl)cc1)Nc1ccc2oc(=O)ccc2c1	/	0	-4	/	-2	0	/	/
CC(C)=NNC(=O)c1c(O)c2ccccc2[nH]c1=O	/	-2	-4	/	8	21*	9	-2
CC(C)C(=O)Nc1ccc(C(=O)c2ccccc2)cc1	-5	1	-6	0	1	-75	-1	-3
O=C(CN1C(=O)COc2ccccc21)N1CCCc2ccccc21	-18	1	-6	0	5	-1	/	/
O=C(NCC(=O)N1CC(O)CC1C(=O)N1CCCC1C(=O)OCc1ccccc1)OCc1ccccc1 (stereo unspecified)	0	0	3	0	6	-3	/	/
C=CCn1c(O)c(C2=c3ccccc3=NC2=O)s/c1=N/c1nccs1	3	1	0	0	3	23*	24*	1
O=C1/C(=C/c2cccnc2)CC/C1=C\c1cccnc1	6	-1	-7	0	2	-1	/	/
CCOC(=O)c1ccc(NS(=O)(=O)CC)cc1	-7	1	4	0	4	-4	/	/
Cc1nnc(SCC(=O)NNC(=O)COc2ccc(Br)cc2)n1C	/	-2	/	/	/	-1	/	/
CC(OC(=O)c1ccc(NC(=O)CC#N)cc1)C(=O)Nc1ccc(Oc2ccccc2)cc1 (stereo unspecified)	/	0	/	/	/	20*	8	-6
Oc1c(C=C2N=c3ccccc3=N2)sc(=S)n1-c1ccccc1	-13	3	4	0	7	0	/	/
N#Cc1cc(O)c(-n2nnc3ccccc32)cc1C#N	-3	0	7	0	8	-4	/	/
C=C(C)CN(CC)c1nc(N)c2c(N)nc3c(c2c1C#N)CC(=O)N3C12CC3CC(CC(C3)C1)C2	5	3	-1	0	3	19*	15	7
CC(C)C(=O)NC(c1ccccc1)c1cc([N+](=O)[O-])c2cccnc2c1O (stereo unspecified)	-7	3	-3	0	7	29*	13	11*
O=C(CC1S/C(=N/N=C/c2c[nH]c3ccc(OCc4ccccc4)cc23)NC1=O)Nc1ccccc1 (stereo unspecified)	-9	3	-2	0	-3	24*	24*	-6
N#Cc1ccc(CSc2nnc(NC(=O)c3ccc4ncsc4c3)s2)cc1	-3	3	8	0	2	24*	49*	-2
O=C(NCc1ccc(Cl)cc1)c1cc(-c2cccs2)on1	-6	0	-5	0	3	21*	25*	-3
Cn1c(=O)[nH]c2ncccc21	/	-1	-3	/	6	28*	-3	-6
Cc1cc2ccccn2c1C(C[N+](=O)[O-])c1ccc(N(C)C)cc1 (stereo unspecified)	-1	3	0	0	3	20*	4	9.8*
CCOC(=O)N1CCN(C(=O)c2cccn3c(=O)c4cc(Br)ccc4nc23)CC1	-1	0	3	0	2	-5	/	/
CCCCCCCCCCOC(=O)Cn1c(COc2ccccc2C)[n+](C)c2ccccc21	/	6	/	/	/	44*	16*	4
